The record followed here is ChEMBL document CHEMBL1157508, “Mollamides B and C, Cyclic hexapeptides from the indonesian tunicate Didemnum molle” (J Nat Prod, 2008).

In brackets after ≈: the same amount, converted by molar mass. Activity calls are given as the source filed them. No cut-off for these calls is given here. Numbered stars: 1 amine (or outer) side, 2 acyl side, 3 side chain; on linkers, the order of the positions; unused ones are H or OH. Square brackets hold non-standard residues; d marks the D form. Peptide text beside a SMILES is read from it. * marks the point of attachment. X1 = CC(C)[C@H](N[*:1])C1=N[C@H](C(=O)[*:2])CS1; Allyl(1,1-Me2) = C=CC(C)(C)*

In assay [1] the test system is Mycobacterium intracellulare. The assay can be described thus: Antimicrobial activity against Mycobacterium intracellular. The assay is classed as functional, organism-based.
Assay [2] concerns Candida albicans. The assay can be described thus: Antimicrobial activity against Candida albicans. The assay is classed as functional, organism-based.
Assay [3] deals with Nakaseomyces glabratus. The assay can be described thus: Antimicrobial activity against Candida glabrata. It is filed as functional, organism-based.
The test system of assay [4] is Pichia kudriavzevii. The assay can be described thus: Antimicrobial activity against Candida krusei. The assay is classed as functional, organism-based.
Assay [5] concerns Cryptococcus neoformans. The assay can be described thus: Antimicrobial activity against Cryptococcus neoformans. It is filed as functional, organism-based.
In assay [6] the test system is Microglia. The assay can be described thus: Antiinflammatory activity against rat neonatal microglia. The assay is classed as functional.
Assay [7] has as its target T1, Prostaglandin G/H synthase 2 (Homo sapiens) (UniProt P35354).
T1 sequence (whole entry): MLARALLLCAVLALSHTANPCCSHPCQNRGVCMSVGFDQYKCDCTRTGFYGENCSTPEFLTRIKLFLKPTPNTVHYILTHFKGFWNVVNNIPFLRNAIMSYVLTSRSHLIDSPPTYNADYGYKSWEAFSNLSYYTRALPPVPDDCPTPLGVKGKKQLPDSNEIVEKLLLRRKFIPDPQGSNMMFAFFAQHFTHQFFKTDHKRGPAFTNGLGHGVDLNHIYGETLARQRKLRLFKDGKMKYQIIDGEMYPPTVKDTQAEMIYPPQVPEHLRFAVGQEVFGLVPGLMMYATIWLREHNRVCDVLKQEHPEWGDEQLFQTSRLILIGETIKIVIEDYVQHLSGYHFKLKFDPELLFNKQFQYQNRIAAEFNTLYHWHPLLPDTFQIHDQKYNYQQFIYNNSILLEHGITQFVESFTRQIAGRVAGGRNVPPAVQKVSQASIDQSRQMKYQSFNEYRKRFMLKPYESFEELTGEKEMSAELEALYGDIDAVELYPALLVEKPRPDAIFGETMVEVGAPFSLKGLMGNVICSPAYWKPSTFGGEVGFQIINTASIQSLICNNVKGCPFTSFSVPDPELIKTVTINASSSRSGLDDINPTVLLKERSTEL
The assay can be described thus: Inhibition of COX2 in cell based assay.

The subject of assay [8] is Plasmodium falciparum. The assay can be described thus: Antimalarial activity against Plasmodium falciparum D6. The assay is classed as functional, organism-based.
Assay [9] concerns Plasmodium falciparum. The assay can be described thus: Antimalarial activity against Plasmodium falciparum W2. The assay is classed as functional, organism-based.
Assay [10] deals with Leishmania donovani. The assay can be described thus: Antileishmanial activity against Leishmania donovani. It is filed as functional, organism-based.
Assay [11] relates to Staphylococcus aureus. The assay can be described thus: Antimicrobial activity against methicillin-resistant Staphylococcus aureus. The assay is classed as functional, organism-based.
The subject of assay [12] is Human immunodeficiency virus 1. The assay can be described thus: Antiviral activity against HIV1 infected in human PBMC. It is filed as functional, organism-based.
The test system of assay [13] is L1210. The assay can be described thus: Cytotoxicity against mouse L1210 cells assessed as zone differential value. The assay is classed as functional. A digest of the protocol:
(§1)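 In vitro disk diffusion assay measuring differential cell killing across nine cell types: leukemias (murine L1210, human CCRF-CEM), solid tumors (murine colon 38, human HCT-116, H125, MCF-7, LNCaP), and murine and human normal hematopoietic progenitor cells (CFU-GM). The read-out is the zone differential between solid tumor, leukemia and normal cell colonies.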

Assay [14] deals with HCT-116. The assay can be described thus: Cytotoxicity against human HCT116 cells assessed as zone differential value. The assay is classed as functional. An outline of the steps: as §1
Assay [15] can be described thus: Cytotoxicity against human H125 cells assessed as zone differential value. The assay is classed as functional. An outline of the steps:
as §1

Assay [16] in a line: Cytotoxicity against mouse Colon38 cells assessed as zone differential value. It is filed as functional. An outline of the steps:
as §1

On to `C=CC(C)(C)O[C@H](C)[C@@H]1NC(=O)[C@@H]2CCCN2C(=O)[C@H](Cc2ccccc2)NC(=O)[C@H](C(C)C)NC(=O)[C@@H]2CSC(=N2)[C@H](C(C)C)NC1=O` [MOLLAMIDE B] (cyclo(FPT(Allyl(1,1-Me2))[X1]V)), for which the outcome in assay [1], in assay [2], in assay [3], in assay [4], in assay [5] and in [6] was inactive. Also, the outcome in [7] and in [11] was inactive. In addition, the results for the IC50 in assay [8], in assay [9] and in assay [10] were 2 mg/L (≈ 2.87 µM), 2.1 mg/L (≈ 3.01 µM) and 18 mg/L (≈ 25.8 µM), respectively. In assay [10], this compound showed an IC90 of 35 mg/L (≈ 50.2 µM). The compound also displayed an EC50 in assay [12] of 48.7 µM.
Turning to `C=CC(C)(C)OC[C@@H]1NC(=O)CNC(=O)[C@@H]2CCCN2C(=O)[C@H]([C@H](C)CC)NC(=O)c2csc(n2)[C@H](CC(C)C)NC1=O` [MOLLAMIDE C], the outcome in assay [6] and in assay [7] was inactive. Besides, the Activity in assay [13] came out at 100; in assay [14] it was 100; in assay [15], 100; in assay [16] it was 250.

By IC50 is commonly meant the point on the concentration scale where inhibition reaches its midpoint. The term IC90 denotes the concentration needed for an effect of 90%. A low value points to an effect from little substance. Usually EC50 stands for the concentration that produces a half-maximal response. A higher EC50 goes with lower potency in that assay.
